Source: PubChem (Sanford-Burnham Center for Chemical Genomics)
DNMT1 block = blocks human DNA methyltransferase DNMT1; 360,000 tested, 0.83% active; DNMT1 molecular beacon, Hinp1I cleavage, fluorescence; inhibition (reported as % activation of signal), % at 10 µM; AID 588458; in the data active = inhibition above about 50%
Target sequence (P26358 504-1616 limits assumed): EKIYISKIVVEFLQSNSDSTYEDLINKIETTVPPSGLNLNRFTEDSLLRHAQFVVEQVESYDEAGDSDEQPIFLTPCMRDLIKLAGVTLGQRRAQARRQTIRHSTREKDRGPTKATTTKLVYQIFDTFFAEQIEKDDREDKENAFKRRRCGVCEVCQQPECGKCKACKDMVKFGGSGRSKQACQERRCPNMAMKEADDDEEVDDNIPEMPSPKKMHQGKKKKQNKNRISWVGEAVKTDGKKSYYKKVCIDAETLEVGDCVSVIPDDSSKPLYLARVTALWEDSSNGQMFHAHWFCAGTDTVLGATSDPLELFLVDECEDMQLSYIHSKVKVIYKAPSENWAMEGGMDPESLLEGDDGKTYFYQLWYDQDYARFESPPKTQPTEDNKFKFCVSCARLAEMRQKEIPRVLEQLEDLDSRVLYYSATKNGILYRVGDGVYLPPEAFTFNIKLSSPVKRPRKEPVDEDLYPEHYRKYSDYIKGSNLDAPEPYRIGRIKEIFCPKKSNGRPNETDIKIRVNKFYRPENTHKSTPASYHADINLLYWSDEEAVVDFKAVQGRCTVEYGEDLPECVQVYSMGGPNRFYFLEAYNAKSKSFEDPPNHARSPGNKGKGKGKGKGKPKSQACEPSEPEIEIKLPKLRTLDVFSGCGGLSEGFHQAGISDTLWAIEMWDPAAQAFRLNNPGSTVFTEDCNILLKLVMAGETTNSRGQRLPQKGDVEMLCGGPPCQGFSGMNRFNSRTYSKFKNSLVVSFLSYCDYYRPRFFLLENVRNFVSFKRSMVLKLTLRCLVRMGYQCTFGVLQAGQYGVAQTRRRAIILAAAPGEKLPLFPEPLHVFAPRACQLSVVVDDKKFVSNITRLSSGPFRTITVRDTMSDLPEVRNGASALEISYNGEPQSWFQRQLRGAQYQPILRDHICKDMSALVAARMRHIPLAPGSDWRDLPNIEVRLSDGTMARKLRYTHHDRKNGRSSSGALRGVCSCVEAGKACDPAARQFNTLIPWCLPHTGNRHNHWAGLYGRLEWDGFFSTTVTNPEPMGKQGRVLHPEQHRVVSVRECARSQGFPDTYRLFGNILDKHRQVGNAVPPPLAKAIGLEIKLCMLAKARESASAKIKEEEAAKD
SUMO1-SIM PPI = SUMO1-SIM interaction modulation; AID 602429; inhibition, % at 20 µM; 360,000 tested, 0.33% active; SUMO1 binding to a labelled peptide, TR-FRET, 1 h; P63165; in the data active = inhibition above about 37%
STEP block = inhibitors of human striatal-enriched phosphatase STEP; P54829; recombinant STEP, OMFP fluorogenic substrate, fluorescence; inhibition, % at 20 µM; 360,000 tested, 0.25% active; AID 588621;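 active = inhibition at 20 µM, scaled per plate between control wells, above about 37%, limit read from the data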
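Assay system: isolated STEP enzyme / Timing: 20 min at room temperature, dark / Doses: 20 µM, 1% DMSO / Technique: fluorescence intensity, excitation 480 nm, emission 540 nm / Reagent: fluorogenic phosphatase substrate OMFP at 25 µM final / Measure: percent inhibition scaled to no-enzyme and uninhibited-enzyme controls, plate-pattern corrected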
LMPTP inh = LMPTP (human) inhibition. P24666. 360,000 tested, 0.22% active. recombinant LMPTP-A, OMFP fluorogenic substrate, fluorescence intensity. inhibition, % at 20 µM;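 active = compounds that cut the enzyme signal by at least half of the control window in the single-dose screen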
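Test system: LMPTP-A phosphatase enzyme; input: 0.625 nM LMPTP-A final; reagent: OMFP substrate, 400 µM final; compound dosing: 20 µM single dose, 3% DMSO; incubation: 50 min dark incubation at room temperature; measured by: endpoint fluorescence intensity from OMFP dephosphorylation; measure: % inhibition relative to no-enzyme and uninhibited control wells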
Scp-1 inhibitor = blocks human Scp-1 phosphatase activity. Q9GZU7. Recombinant Scp1, phosphopeptide, malachite green phosphate absorbance. inhibition, % at 20 µM. 340,000 tested, 0.88% active;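 active = inhibition above about 50% at 20 µM, limit read from the data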
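Material – SCP-1 phosphatase catalytic domain, residues 76-261 · Buffer or medium – Acidic Tris acetate buffer with magnesium and detergent · Also added – Phospho 17-mer peptide substrate · Compound – single 20 µM dose, 1% DMSO · Times – 45 min room-temperature reaction, 5 min colour, 30 min stabiliser · Technique – Phosphate-binding colour reagent, absorbance read at 630 nm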
Scp1 confirm = confirmation of human Scp-1 phosphatase inhibitors | 2,500 tested, 61% active | recombinant SCP-1 catalytic domain, phosphate release, malachite green absorbance | inhibition, % at 20 µM | shares compounds with Scp-1 inhibitor
Scp-1 MG ctr = colorimetric interference in Scp-1 counter-screen. 2,500 tested, under 10 active. Colorimetric interference counterscreen, malachite green absorbance 630 nm. AID 540313. shares compounds with Scp-1 inhibitor. apparent inhibition (interference), % at 20 µM;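 note: compounds added after enzyme reaction finished so only phosphate colour detection is probed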
Scp1 DSF = binds human Scp-1, shifting its melting temperature; AID 540329; 1,500 tested, 25% active; Recombinant SCP1, Sypro Orange thermal shift Tm; thermal shift relative to vanadate control, % at 40 µM; shares compounds with Scp-1 inhibitor;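 active = substances whose mean melting-temperature shift, as a percentage of the reference inhibitor's shift, reaches about 5.3%, limit read from the data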
DNMT1 confirm = DNMT1 inhibition confirmation, single concentration; shares compounds with DNMT1 block; DNMT1 molecular beacon HinP1I cleavage, fluorescence; inhibition, % at 10 µM; 2,300 tested, 8% active; AID 602385;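 active = average inhibition of at least 30% in the single-concentration confirmation test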
Beacon interf = counter-screen for DNMT1 inhibitors: spectral interference. shares compounds with DNMT1 block. DNMT1 molecular beacon spectral interference counterscreen, fluorescence 485/520. activation (fluorescence interference), % at 10 µM. 2,300 tested, 1% active;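 active = activation of at least 30% at 10 µM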;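 note: DNMT1 catalytic domain with a HinP1I cleavage step and a FAM/dabcyl DNA beacon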
STEP inh conf = STEP (human) phosphatase inhibition, single concentration confirmation; shares compounds with STEP block; recombinant STEP, OMFP fluorogenic substrate, fluorescence; inhibition, % at 20 µM; 520 tested, 32% active; call rule not given here
Hits are given with their value; – = inactive; · = not tested or not shown. Rows were chosen to be rich in hits. Some 1.8% of all compounds tested hit in one or more screens of this group.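 Rule for the calls, unless noted: active = inhibition of at least 30% at 20 µM; inactive = the rest.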

SMILES | DNMT1 block | SUMO1-SIM PPI | STEP block | LMPTP inh | Scp-1 inhibitor | Scp1 confirm | Scp-1 MG ctr | Scp1 DSF | DNMT1 confirm | Beacon interf | STEP inh conf
CCC(C)C(=O)Nc1nc2c(s1)C(=O)CC(C)(C)C2 (configuration not stated) | – | – | – | – | – | · | · | · | · | · | ·
O=C(Nc1ccc(-c2nc3ccccc3s2)c(O)c1)C1=COCCO1 | 70 | – | – | 53 | 98 | 71 | – | 9.9 | – | – | ·
COc1ccccc1CNC(=O)COC(=O)c1cc2ccccc2o1 | – | – | – | – | – | · | · | · | · | · | ·
COc1ccc(-c2cc(C(=O)Nc3cc(C)ccc3O)no2)cc1 | – | – | – | – | – | · | · | · | · | · | ·
COc1ccc(N=C2NC(=O)/C(=C\C=C\c3ccco3)S2)cc1 | 79.7 | – | – | – | – | · | · | · | – | – | ·
O=C(O)c1cccc(-n2cccc2/C=C2\SC(=O)N(Cc3ccccc3F)C2=O)c1 | 91 | – | – | – | 93 | 81 | – | – | – | – | ·
CC1(C(=O)NS(=O)(=O)c2cccc(Cl)c2)CCN1C(=O)Cc1ccc(-c2ccccc2)cc1 (configuration not stated) | – | – | – | – | · | · | · | · | · | · | ·
CCOc1ccc(C(=O)Nc2ccc(S(=O)(=O)N3CCOCC3)cc2)cc1OCC | – | – | – | – | – | · | · | · | · | · | ·
O=C(N/N=C/C=C/c1ccccc1)c1cc2c(ccc3ccccc32)o1 | 94 | – | 66 | 63 | 102 | 81 | – | – | – | – | –
CC(C)(C)c1cc(CNC(=O)C2CCC(=O)N(Cc3ccccc3F)C2)[nH]n1 (configuration not stated) | – | – | – | – | · | · | · | · | · | · | ·
COc1ccc(C(C)C)cc1-c1cncc(NC(C)=O)n1 | – | – | – | – | · | · | · | · | · | · | ·
COc1ccc2cc3c(N)nn(C(=O)c4cccc(F)c4)c3nc2c1 | – | 85.2 | 95.6 | – | 96.3 | 60.4 | – | – | · | · | 21.3
O=C(O)c1ccc2c(c1)C(=O)N(c1cccc(-c3nc4ccccc4s3)c1)C2=O | – | – | 81 | – | 93 | 86 | – | 5.4 | · | · | 47
O=C(O)Cc1cccc(=O)c(O)c1C(=O)O | 86 | – | 68 | – | 79 | 54 | – | 6.3 | · | · | 88
CCCc1cc(=O)oc2cc(OCC(=O)Nc3ccc(S(N)(=O)=O)cc3)ccc12 | – | 55.4 | 68.8 | 83.8 | 99.6 | 85.3 | – | – | · | · | 64.6
COCCc1ccc(OC2(C)CCN(Cc3cccn3-c3nccs3)C2)cc1 (configuration not stated) | – | – | – | – | · | · | · | · | · | · | ·
Cc1cc(/C=C(/C#N)c2nc3ccccc3[nH]2)c(C)n1-c1cc(C(=O)O)cc(C(=O)O)c1 | 77 | – | – | – | 59 | 53 | – | – | – | – | ·
Cc1ccc(OCCC(=O)OCC(=O)Nc2ccc3c(c2)OCCO3)cc1 | – | – | – | – | – | · | · | · | · | · | ·
COc1cc(/C=N/NC(=O)c2ccccc2O)ccc1OCC(=O)Nc1ccccc1 | – | – | 61.5 | – | 63.1 | 70.4 | – | – | · | · | 82.9
Cc1cc(N)n(-c2ccc(Oc3ccccc3)c(S(=O)(=O)O)c2)n1 | – | – | 43 | – | 75 | 60 | – | – | – | – | –
O=C(Cc1ccc(S(=O)(=O)N2CCOCC2)s1)NCC1CCCCC1 | – | – | – | – | – | · | · | · | · | · | ·
Cn1c(=O)c(=O)n(C)c2cc(S(=O)(=O)N3CCCC3C(=O)NCc3ccco3)ccc21 (configuration not stated) | – | – | – | – | – | · | · | · | · | · | ·
COc1cc(OC)cc(C(=O)Nc2ccccc2C(=O)NC2CC2)c1 | – | – | – | – | – | · | · | · | · | · | ·
O=C(COc1ccc(/C=N/NC(=O)c2ccccc2O)cc1)Nc1ccccc1 | – | – | 84.7 | 66.7 | 65.0 | 64.8 | – | – | · | · | 24.1
Cc1ccc(S(=O)(=O)Cc2ccc(C(=O)N3CCc4ccccc4C3)o2)cc1 | 81 | – | – | – | 76 | 54 | – | – | – | – | ·
Cc1ccc(S(=O)(=O)N2[C@@H](c3ccc(Cl)cc3)C(C(=O)O)=C[C@H]2C(C)(C)C)cc1 | – | – | – | – | – | · | · | · | · | · | ·
